Screens: PubChem, several laboratories
RGS4 pot – potentiators or activators of RGS4 | HEK293 M3R/inducible RGS4, carbachol calcium flux Fluo4; hits give low values | B-score at 10 µM | 310,000 tested, 0.92% active | AID 463111;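 active means B-score of the integrated calcium signal more than 4 SD below the library mean, with starting fluorescence not abnormally high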;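 further: negative B-score means reduced calcium response which marks RGS4 activation or potentiation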
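System: HEK293 FlpIn-TREx cells, stable M3R, doxycycline-inducible RGS4. Timing: overnight RGS4 induction, 30 min dye load 37 °C, 20 min compound RT. Also added: carbachol, ECmax concentration. Measured by: Fluo4 fluorescence kinetic imaging of calcium. Evaluation: integrated calcium ratio converted to B score.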
Lipid droplet – hepatic lipid droplet formation modulation. AML12 mouse hepatocytes, oleate lipid droplets, BODIPY imaging. inhibition, % at 6.5 µM. 240,000 tested, 0.4% active. AID 1656;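 active means lipid droplet intensity inhibited by at least 50%, with more than 500 cells counted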
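Material: mouse AML12 hepatocyte cell line, fixed after treatment; Timing: compound with oleate, overnight; Technique: high-content imaging of BODIPY-stained droplets and DAPI nuclei; Probe or stimulus: oleate, 100 µM final; Dosing: compound at 6.5 µM only.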
MrgX1 allo act – allosterically activates human MrgX1 receptor signaling; B-score at 10 µM; MrgX1-HEK293, Fluo-4 calcium flux, FDSS; hits give high values; 310,000 tested, 0.63% active; Q96LB2;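 active means plate-corrected calcium response at least 3 library SD above typical, normal starting fluorescence, not activating the receptor alone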;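 further: compound read alongside a low EC10 to EC30 dose of BAM8-22 agonist; peak minus trough fluorescence over baseline measured at the second addition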
Target sequence (Q96LB2 whole entry, looked up): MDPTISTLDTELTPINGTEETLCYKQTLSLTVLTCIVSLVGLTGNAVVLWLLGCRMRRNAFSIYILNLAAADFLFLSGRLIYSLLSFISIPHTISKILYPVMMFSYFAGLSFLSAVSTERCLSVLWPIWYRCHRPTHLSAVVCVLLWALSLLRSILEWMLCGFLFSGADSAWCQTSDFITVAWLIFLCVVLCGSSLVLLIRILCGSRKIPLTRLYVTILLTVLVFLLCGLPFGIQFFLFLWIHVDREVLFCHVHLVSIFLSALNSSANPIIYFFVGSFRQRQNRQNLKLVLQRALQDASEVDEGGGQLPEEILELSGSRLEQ
RGS4 inh – human RGS4 inhibition; P49798; HEK293 M3R/RGS4 inducible, Fluo-4 calcium flux; hits give high values; triggered by carbachol at its EC20; B-score at 10 µM; 310,000 tested, 0.45% active;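 active means B-score, a plate-corrected calcium signal, over three deviations above library mean, with baseline fluorescence within five deviations of library mean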;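 further: RGS4 expression induced by doxycycline in cells with stable M3 receptor; B-score is computed from the integrated fluorescence ratio over baseline after carbachol; higher B-score means a larger calcium signal and so more RGS4 inhibition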
Target sequence (P49798 whole entry, looked up): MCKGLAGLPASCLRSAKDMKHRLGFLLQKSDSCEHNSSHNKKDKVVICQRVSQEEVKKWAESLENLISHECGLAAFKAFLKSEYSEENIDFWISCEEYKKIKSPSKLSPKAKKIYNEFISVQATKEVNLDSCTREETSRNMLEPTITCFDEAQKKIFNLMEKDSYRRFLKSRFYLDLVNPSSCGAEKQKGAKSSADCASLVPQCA
MrgX1 ag – human MrgX1 receptor agonism, primary screen; B-score at 10 µM; MrgX1-HEK293 cells, Fluo-4 calcium fluorescence, agonist mode; hits give high values; AID 588627; 310,000 tested, 0.44% active; Q96LB2;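 active means calcium response B-score plate-corrected fluorescence ratio at least 3 library SD, with starting fluorescence B-score inside 5 SD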
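Material: HEK293 cells stably expressing human MrgX1 receptor | Quantity: 15,000 cells per well | Times: Cells plated overnight, dye loaded 0.5 h 37 °C, 0.5 h room temperature | Measured by: Kinetic Fluo-4 NW fluorescence of intracellular calcium | Control set: Positive and negative controls per plate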
MrgX1 antag – blocks BAM8-22 activation of human MrgX1 receptor; Q96LB2; MRGX1-HEK293 calcium flux, Fluo-4, BAM8-22 antagonism; hits give low values; B-score at 10 µM; 310,000 tested, 1.3% active;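 active means calcium-response B-score plate-corrected more than 3 library SD below zero, starting fluorescence within 5 deviations, no agonist response on first addition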;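 further: peak minus trough fluorescence over baseline after final BAM8-22 challenge near maximal dose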
Numbers without * were called inactive; i = inactive; · = not tested or not shown. The list is not random: actives were taken first. Their share in the collection is about 3.8%.

SMILES | RGS4 pot | Lipid droplet | MrgX1 allo act | RGS4 inh | MrgX1 ag | MrgX1 antag
CCCn1c(SCC(=O)Nc2cccc(NC(C)=O)c2)nnc1C(C)C | i | · | i | i | i | i
Oc1cccc(-c2nc3ccccc3s2)c1 | i | 4 | i | i | i | i
O=c1oc2ccccc2nc1/C=C(O)/C=C\c1ccccc1 | i | -21 | 8.6* | i | i | i
O=C(NN1C(=O)/C(=C\c2cccnc2)SC1=S)C(c1ccccc1)c1ccccc1 | -7.3* | -7 | i | i | i | i
O=C(c1ccc(Cl)c(S(=O)(=O)N2CCCC2)c1)N1CCN(c2ccccc2)CC1 | i | 6 | i | i | i | i
N#C/C(=C(/O)CSc1ncn[nH]1)c1nc2ccccc2[nH]1 | i | -6 | i | i | i | -6.1*
CCCNC(=O)OC[C@H]1O[C@H](CCO/N=C(\C)CCN2CCc3nc(-c4ccccc4)c(-c4ccccc4)cc3C2)C=C[C@@H]1Oc1ccc(OC)cc1 | -8.1* | -4 | i | i | i | i
C=CCn1c(SCC(=O)N2CCc3ccccc3C2)nc2ccccc2c1=O | i | · | i | i | i | i
CS(=O)(=O)N(CC(=O)N1CCN(c2cccc(Cl)c2)CC1)C1CCCCC1 | i | -46 | i | i | i | i
CN1CCN(c2ccc(S(=O)(=O)N3CCCCC3)cc2NC(=O)COc2cccc(Cl)c2)CC1 | i | · | i | i | i | i
CCOc1cc(/C=C2/NC(=O)N(CC(=O)Nc3cccc(C)c3)C2=O)ccc1OC | i | · | i | i | i | -7.1*
Cc1ccccc1S(=O)(=O)Oc1ccc2ccc(O)cc2c1 | -8.9* | -2 | i | i | i | i
COc1ccc(C(=O)Nc2ccccc2C(=O)N2CCCCC2C)cc1 (configuration not stated) | i | · | i | i | i | i
Cc1cc(C(=O)N/N=C2\CC(=O)c3ccccc32)c(C)n1-c1ccccc1 | i | 4 | i | i | i | i
C=CCOc1ccc(C2OC34CCCCC3C(C#N)(C#N)C2(C#N)C(=N)O4)cc1 (configuration not stated) | i | -9 | i | i | 27* | i
COc1ccc(NC(=O)C/C(C)=N/NC(=O)C(=O)NC2CCCCC2)c(OC)c1 | i | 3 | 9.2* | i | i | i
CN(C)S(=O)(=O)N1CCC(Oc2cccc(C(=O)NCCC3=CCCCC3)c2)CC1 | i | 2 | i | i | i | -4.5*
CC(Oc1cccc2cccnc12)C(=O)N/N=C/c1ccccc1 (configuration not stated) | i | -9 | i | i | i | i
Cc1ccc(C)c(OCC(=O)NCC(c2ccco2)N2CCCCC2)c1 (configuration not stated) | i | · | i | i | i | i
CC(C)(C)c1ccc(OCC(O)CN2CCCC2)cc1 (configuration not stated) | i | -15 | i | i | i | i
Cc1nc2ccccn2c1/C(O)=C1\C(=O)C(=O)N(CCCN(C)C)C1c1ccc(F)cc1 (configuration not stated) | · | · | i | · | i | -4.8*
O=C(O)c1ccc(CNC(=O)c2ccccc2NC(=O)c2ccc([N+](=O)[O-])cc2)cc1 | i | 16 | i | i | i | -4.9*
CCOC(=O)C1CC(c2ccc(Cl)cc2)=NNC1=O (configuration not stated) | i | -11 | i | i | i | i
COC(=O)Cn1c(=NC(=O)c2nc3ccccc3s2)sc2cc(S(C)(=O)=O)ccc21 | i | 1 | i | i | i | -5.2*
COC(=O)C1=C(CCc2ccccc2)NC(=O)NC1c1ccc(Br)cc1 (configuration not stated) | i | -14 | i | i | i | i
SMILES | RGS4 pot | Lipid droplet | MrgX1 allo act | RGS4 inh | MrgX1 ag | MrgX1 antag
O=C(Nc1ccc(Cl)cc1)Nc1ccc(N2CCCC2)c(S(=O)(=O)Nc2ccccc2Cl)c1 | i | -22 | i | i | i | -6*
CCN1/C(=C/C=C/c2oc3ccc(-c4ccccc4)cc3[n+]2CC)Oc2ccc(-c3ccccc3)cc21 | i | 120* | i | i | i | i
COc1ccc(-c2csc(NC(=O)C3CCCO3)n2)cc1 (configuration not stated) | -7* | · | i | i | i | i
Cc1ccc(Nc2nc(N/N=C/c3c[nH]c4ccccc34)nc(N3CCOCC3)n2)cc1 | i | 126* | i | i | i | i
O=[N+]([O-])c1ccc(OCC(O)CNC2CCCC2)cc1 (configuration not stated) | i | 1 | i | i | 28* | i
Cc1ccc(NC(=O)C(C)OC(=O)c2ccc(NC(=O)CC#N)cc2)cc1S(=O)(=O)N1CCOCC1 (configuration not stated) | i | · | i | i | i | -4.5*
CCCNC(=O)CCCN1C(=O)c2ccccc2Sc2ncccc21 | i | 4 | i | i | i | i
COc1cccc(/C=N/Nc2nc3ccccc3n3cnnc23)c1 | i | -4 | i | i | i | i
O=C(COC(=O)c1n[nH]c(=O)c2ccccc12)c1ccccc1 | i | 3 | i | i | i | i
CCOC(=O)C1CCN(c2c(C(=O)c3ccccc3)cnc3ccc(Cl)cc23)CC1 | i | 1 | i | i | i | i
O=C(c1ccncc1)c1ccc(N2CCN(C3CC(=O)N(Cc4ccccc4)C3=O)CC2)cc1 (configuration not stated) | i | -7 | i | i | i | i
CCOC(=O)c1cncc(NC(=O)c2ccccc2)c1 | i | · | i | i | i | i
O=C(NC(=S)NCc1ccccc1)c1cccs1 | i | -2 | i | i | i | i
CC(C)OC(=O)c1c(N)n(CCCN2CCOCC2)c2nc3ccccc3nc12 | i | -4 | i | i | i | i
c1ccc(-n2cnc3cc(NCc4cccs4)ccc32)cc1 | i | · | i | i | i | i
O=C(Nc1cccc(S(=O)(=O)N2CCOCC2)c1)c1ccc2c(=O)n3c(nc2c1)CCCCC3 | -7.3* | -5 | i | i | i | i
CCOC(=O)c1ccc(N=c2sc(C(=O)OC)cc(=O)n2CCCN2CCOCC2)cc1 | i | 6 | i | i | i | i
CN1C(=O)C(O)(CC(=O)/C=C\c2ccc3c(c2)OCO3)c2ccccc21 (configuration not stated) | i | 0 | i | i | i | -5.4*
Cc1cc(N2CCCC2)nc(N2C3CCC2CC(O)(c2ccc(F)cc2)C3)n1 (configuration not stated) | i | 14 | 8* | i | i | i
